# Screening results deposited in PubChem by Broad Institute.
# Shown are actives, neighbours in structure and some others; about 0.92% of the full set was active somewhere.
# RAD52 anneal inh: RAD52 DNA annealing inhibitors, primary screen, biochemical, FRET, single point, set 2; DNA repair protein RAD52 homolog (Homo sapiens), P43351; recombinant RAD52 DNA annealing, FRET fluorescence; inhibition, % at 18.7 µM; actives 0.46% (n = 360,000); AID 651710, 2012;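 active = every replicate showing at least 50% inhibition; inconclusive = mean inhibition at least 50% but not in every replicate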
# FN deposition inh: inhibitors of fibronectin matrix deposition, primary screen, AH1F cells, Alexa488-fibronectin fluorescence, plate reader; AH1F fibroblasts, overnight; inhibition, % at 12.6 µM; actives 0.086% (n = 350,000); AID 743247, 2014;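 active = mean inhibition across replicates of 30% or more, regardless of how many single replicates reach that level; inconclusive = mean under 30% yet at least half of replicates reach 30%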;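 also: positive control wells lacked labelled fibronectin entirely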
#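 Material: AH1F fibroblast monolayer depositing Alexa488-labelled fibronectin into matrix / Amount: 10000 AH1F cells per well / Signal: fluorescence 485/525 nm / Medium: DMEM, 2% serum / Compound: single dose, pinned / Incubation: 1 h cell adhesion before compound, then overnight fibronectin incubation / Reagent: Alexa488-FN, 24 nM final / Read-out: inhibition of fibronectin deposition signal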
# Glyco luc inh: increase of ERlucT glycosylation luciferase signal, primary screen, N-linked glycosylation inhibitor project, D54 ERlucT cells, luminescence, set 2; D54 ERlucT glycosylation luciferase reporter, 24 h; percent of 100 nM tunicamycin response; reporter increase, % at 12.5 µM; actives 0.23% (n = 360,000); AID 588692, 2011;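 active = mean luciferase reporter signal, scaled so untreated is 0 and the glycosylation-blocking control 100, at or above a set limit in every replicate; inconclusive = mean reaches the limit but not every replicate does; inactive = mean below the limit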;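 also: luciferase carries N-glycosylation sites so blocking glycosylation raises the light; 0% = median of neutral control wells and 100% = median of 100 nM tunicamycin wells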
# RAD54 branch: inhibitors of human RAD54 branch migration, primary screen, biochemical, fluorescence, single point | RAD54 Holliday junction branch migration, FAM/BHQ fluorescence | inhibition, % at 10.4 µM | actives 0.14% (n = 360,000);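 active = mean normalized replicate activity at least 40 and at least half of replicates scoring 40 or more; inconclusive = only one of the two criteria met; inactive = mean below 40 and under half of replicates reaching 40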;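 also: 0% = median of neutral control wells and 100% = median of positive control wells; inhibitors cause a drop in the FAM fluorescence signal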
# MLL AF4-AF9 inh: inhibitors of AF4 peptide binding to AF9, primary screen, biochemical, AlphaScreen, biotin-AF4 peptide, FLAG-AF9, single point | Protein AF-9 (Homo sapiens), P42568 | inhibition, % at 10 µM | actives 0.47% (n = 350,000);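 active = every replicate reaching a set inhibition limit, whatever the replicate mean, cut at about 25% in these data; inconclusive = mean inhibition reaches that limit but some replicates miss it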;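 also: 0% = plate neutral control median and 100% = total signal loss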
# Target sequence (P42568 whole entry, looked up): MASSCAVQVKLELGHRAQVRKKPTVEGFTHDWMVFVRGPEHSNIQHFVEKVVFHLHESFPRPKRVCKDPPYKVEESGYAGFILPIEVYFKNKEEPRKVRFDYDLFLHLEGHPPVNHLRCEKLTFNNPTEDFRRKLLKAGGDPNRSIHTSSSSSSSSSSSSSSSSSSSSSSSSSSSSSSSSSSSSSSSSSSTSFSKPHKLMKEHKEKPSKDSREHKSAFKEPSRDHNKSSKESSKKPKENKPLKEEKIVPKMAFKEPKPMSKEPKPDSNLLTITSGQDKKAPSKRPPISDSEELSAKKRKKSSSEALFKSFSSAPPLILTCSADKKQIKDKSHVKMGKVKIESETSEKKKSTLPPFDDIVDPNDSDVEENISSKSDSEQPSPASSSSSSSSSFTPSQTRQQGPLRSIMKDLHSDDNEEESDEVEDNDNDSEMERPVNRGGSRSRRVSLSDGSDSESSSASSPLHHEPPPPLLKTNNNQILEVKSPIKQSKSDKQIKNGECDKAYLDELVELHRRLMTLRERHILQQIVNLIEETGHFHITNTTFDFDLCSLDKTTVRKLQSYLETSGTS
# RAD52 DNA ctr: DNA-binding compounds via dye displacement, dose response, artefact control for RAD52 inhibitor project, biochemical, fluorescence polarization, cherry-pick; shares compounds with RAD52 anneal inh; Salmon sperm DNA/acridine orange FP displacement; AC50, µM; actives 8% (n = 1,000); AID 652128, 2013;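 active = fitted half-maximal concentration for signal loss at or below twice the highest dose tested, in every separate run, actives reach about 64 µM in these data; inconclusive = runs disagree, or flat partial signal loss, or poor fit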
# Starred values were filed as active, the others as inactive; i = inactive; ? = inconclusive; · = not tested or not shown.
SMILES,RAD52 anneal inh,FN deposition inh,Glyco luc inh,RAD54 branch,MLL AF4-AF9 inh,RAD52 DNA ctr
COCC(=O)N(C)C[C@@H]1Oc2ncc(C3=CCCCC3)cc2C(=O)N([C@@H](C)CO)C[C@H]1C,-13.0,·,·,-0.8,-3.3,·
CCc1cc(-c2n[nH]c(C)c2-c2nc3ccccc3n2C)c(O)cc1O,3.8,9.3,5.3,0.2,1.8,·
NCCCC[C@H](NC(=O)C1CCNCC1)c1nnc([C@@H](N)Cc2ccc(O)cc2)o1,73.9*,13.2,3.3,10.6,15.2,i
CCCC#Cc1cnc2c(c1)C(=O)N([C@H](C)CO)C[C@H](C)[C@H](CN(C)C(=O)Nc1ccccc1OC)O2,5.1,-7.6,·,0.4,-3.1,·
CCOC(=O)c1cnc2c(ccc3ccccc32)c1NCCN(C)C,79.3*,4.7,9.5,80.5*,1.6,i
CCN(CC)CCNC(=O)c1ccc(NC(=O)c2cccc(S(=O)(=O)N3CCc4ccccc43)c2)cc1,50.1*,-1.0,-5.4,·,13.5,i
C#CCOCCOCCOCCNc1nc(N2CCN(C(=O)[C@H](CCC(=O)O)n3cc(C(N)CO)nn3)CC2)nc(N2CCN(C(=O)[C@H](Cc3cc4ccccc4[nH]3)n3cc(C(N)[C@H](C)CC)nn3)CC2)n1 (some centres undefined),·,·,1.0,2.3,·,·
C#CCOCCOCCOCCNc1nc(N2CCN(C(=O)[C@H](CC(N)=O)n3cc([C@@H](N)CC(N)=O)nn3)CC2)nc(N2CCN(C(=O)[C@H](CC(N)=O)n3cc([C@@H](N)CC(N)=O)nn3)CC2)n1,-6.1,4.6,2.0,-34.5,·,·
O=S(=O)(c1cccc2cccnc12)N1CCN(Cc2ccc(OCCO)cc2)CC1,1.7,·,·,-11.7,0.6,·
COc1ccc2c3c([nH]c2c1)[C@@H](CO)N(Cc1ccccc1F)CC31CCN(C(=O)C2CCOCC2)CC1,-76.5,·,·,·,0.0,·
COc1cc(OC)cc(C2=Cc3ccccc3C(CC(C)=O)N2c2ccc(C#CC3(N)CCCCC3)cc2)c1 (centres undefined),90.8*,-2.4,·,·,11.7,i
CN(C)c1ccc(NC(=O)C[n+]2ccccc2)cc1,45.3,1.7,2.8,-20.2,13.9,i
Cc1cccc(/C=C/C(=O)c2ccc(NC3=NCCCS3)cc2)c1,54.4*,8.4,3.8,·,12.8,i
CO[C@H]1CN(C)C(=O)c2cc(NC(=O)c3cnccn3)ccc2OC[C@@H](C)N(C)C[C@H]1C,-9.7,-2.3,·,2.4,-1.3,·
Cc1noc(C)c1NC(=O)Nc1ccc2c(c1)C(=O)N([C@H](C)CO)C[C@@H](C)[C@@H](CN(C)S(C)(=O)=O)O2,-4.3,·,·,-3.5,0.6,·
CCCCCCCCCC[n+]1cccc2c3ccccc3ccc21,72.1*,-6.9,18.9,·,12.4,i
CCN(CC)CCCNc1nc2ccccc2c2[nH]c3ccc(OC)cc3c12,105.5*,14.9,-20.5,·,?,6.48µM*
COc1ccc2c3c([nH]c2c1)[C@@H](CO)N(C(=O)Nc1ccc(F)cc1)CC31CCN(CC2CC2)CC1,11.2,·,·,·,3.4,·
Cc1cccn2c(=O)c3cc(C(=O)NCC4CCCO4)c(=N)n(CC4CCCO4)c3nc12 (centres undefined),16.5,-3.0,11.4,20.9,-3.1,·
C[C@H]1CN([C@@H](C)CO)C(=O)c2cc(-c3cncnc3)cnc2O[C@@H]1CN(C)C(=O)CN1CCOCC1,·,-4.9,·,·,·,·
COc1ccc(C(N)=S)c(OC)c1,73.9*,-13.8,2.0,·,2.3,i
Cc1ccc2c(c1)c1c(n2CC(O)CNC(C)(C)C)CCCC1 (centres undefined),52.2*,-0.4,3.6,11.9,1.8,i
OCCSc1nc(-c2ccccc2)nc2ccc(F)cc12,-6.0,-7.4,0.2,·,-1.3,·
O=C(C[C@H]1CC[C@H](NS(=O)(=O)c2ccccc2)[C@@H](CO)O1)N1CCC(Cc2ccccc2)CC1,8.1,2.5,·,·,1.1,·
COc1cccc2c3cccc(OC)c3c3[nH]cnc3c12,85.8*,-6.0,?,·,-0.4,i
SMILES,RAD52 anneal inh,FN deposition inh,Glyco luc inh,RAD54 branch,MLL AF4-AF9 inh,RAD52 DNA ctr
O=C1C[C@@H](c2ccc(O)cc2)Oc2cc(O)cc(O)c21,-15.9,5.9,0.4,4.7,-1.9,·
Cc1ccc[n+](CC(=O)Nc2ccc(N(C)C)cc2)c1,78.4*,-0.7,1.0,-5.8,4.2,i
COc1cc(NC(=O)c2ccc(N3CC4CC(C3)c3cccc(=O)n3C4)c(NC(=O)c3ccncc3)c2)cc(OC)c1OC (centres undefined),84.8*,4.2,8.5,1.5,0.0,i
CC(C)C[C@@H]1CN=C(N)N1C[C@@H]1CCCN1C[C@@H](C(C)C)N1C[C@@H](Cc2ccccc2)N(CCc2ccc(Cl)c(Cl)c2)C1=N,50.8*,-0.1,0.8,10.4,22.0,i
Cc1nc2ncccn2c1-c1csc(Nc2ccccc2)n1,-0.6,-14.4,9.3,·,-14.5,·
COc1ccc2cc(CNCCOCCOCCNCc3ccc4cc(OC)ccc4c3)ccc2c1,63.5*,-3.0,-14.8,·,7.1,i
CCCCCCCCCCOC(=O)Cn1c(COc2ccc(Cl)cc2)[n+](C)c2ccccc21,76.5*,11.1,1.5,56.9*,42.3*,i
CC(C)NC(=O)Nc1ccc2c(c1)CC(=O)N(C)C[C@H](C)[C@@H](CN(C)C)O2,·,5.6,·,·,·,·
COc1cc(NS(C)(=O)=O)ccc1Nc1c2ccccc2nc2ccccc12,54.9*,3.4,-6.6,55.8*,-1.0,i
CCCNC(=O)C[C@@H]1CC[C@@H]2[C@@H](COc3ccc(NS(=O)(=O)CC)cc3C(=O)N2C)O1,-1.3,2.6,·,-1.2,-1.8,·
CCOc1ccc2c(C)nc(NC3=NC(C)(C)C=C(C)N3)nc2c1,91.1*,-5.9,-0.6,39.0,·,i
COc1ccc(-c2nc(NCCCN(C)C)c3ccccc3n2)cc1,87.2*,-1.2,42.7*,90.5*,-12.2,i
COc1ccc(CNC(=O)CCc2nnc3ccc(NCCCN4CCCC4=O)nn23)cc1,-5.8,-9.1,1.1,6.2,-0.4,·
COc1cc2sc3ccc(-c4ccc(CN5CCOCC5)cc4)cc3c(=O)c2cc1OC,92.7*,-7.4,-1.8,7.3,4.7,i
C[C@@H]1CN([C@@H](C)CO)C(=O)Cc2cc(NC(=O)c3ccncc3)ccc2O[C@H]1CN(C)Cc1ccc(C(F)(F)F)cc1,·,-22.0,·,·,·,·
C[C@@H]1CCCCO[C@@H](CN(C)S(=O)(=O)c2cn(C)cn2)[C@@H](C)CN([C@@H](C)CO)C(=O)c2cc(NS(C)(=O)=O)ccc2O1,3.5,·,·,0.8,-0.2,·
O=C(NCCOc1ccccc1)C1CCN(C(=O)Nc2ccccc2)CC1,-15.6,-4.7,1.1,-7.5,1.2,·
